# Columns and labels:
# Assay type in all cases: functional
# TK-10 = test: Cytotoxicity against human TK10 cells assessed as cell growth at 10 uM; conditions: read-out: Activity
# In short: (§1)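 NCI-60 screen: cells grown in RPMI 1640 with 5% FBS and 2 mM L-glutamine, plated at 5000–40,000 cells/well according to doubling time, and preincubated 24 h at 37 °C, 5% CO2. The single 10 µM dose (DMSO stock) was added, then incubated 48 h. Cells were TCA-fixed and stained with 0.4% SRB, read at 515 nm, and growth % calculated against time-zero and control plates.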
# UACC-62 = test: Cytotoxicity against human UACC62 cells assessed as cell growth at 10 uM; conditions: read-out: Activity; in short: as §1
# NCI/ADR-RES = test: Cytotoxicity against human NCI/ADR-RES cells assessed as cell growth at 10 uM; conditions: read-out: Activity; in short: as §1
# M14 = test: Cytotoxicity against human M14 cells assessed as cell growth at 10 uM; conditions: read-out: Activity; in short: as §1
# SR = test: Cytotoxicity against human SR cells assessed as cell growth at 10 uM; conditions: read-out: Activity; in short: as §1
# SNB-75 = test: Cytotoxicity against human SNB75 cells assessed as cell growth at 10 uM; conditions: read-out: Activity; in short: as §1
# OVCAR-8 = test: Cytotoxicity against human OVCAR8 cells assessed as cell growth at 10 uM; conditions: read-out: Activity; in short: as §1
# DU-145 = test: Cytotoxicity against human DU145 cells assessed as cell growth at 10 uM; conditions: read-out: Activity
# In short: (§2)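 Single-dose NCI-60 screen at 10 µM. Cells were grown in RPMI 1640 with 5% FBS and 2 mM L-glutamine, then treated for 48 h at 37 °C. Protein was measured by SRB staining with absorbance at 515 nm. Percentage growth was recorded, and inhibition percentage was calculated as 100 minus growth percentage.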
# NCI-H226 = test: Cytotoxicity against human NCI-H226 cells assessed as cell growth at 10 uM; conditions: read-out: Activity; in short: as §1
# HT-29 = test: Cytotoxicity against human HT-29 cells assessed as cell growth at 10 uM; conditions: read-out: Activity; in short: as §2
# HL-60(TB) = test: Cytotoxicity against human HL-60(TB) cells assessed as cell growth at 10 uM; conditions: read-out: Activity
# In short: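 NCI 60-cell panel screen at a single concentration of 10 µM. Cells are grown in RPMI 1640 with 5% FBS and 2 mM L-glutamine and read by SRB protein staining at 515 nm. Percent growth is measured relative to time-zero and untreated controls; inhibition % is 100 minus growth %.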
# NCI-H522 = test: Cytotoxicity against human NCI-H522 cells assessed as cell growth at 10 uM; conditions: read-out: Activity; in short: as §1
# RXF 393 = test: Cytotoxicity against human RXF393 cells assessed as cell growth at 10 uM; conditions: read-out: Activity; in short: as §1
# [1] = Growth inhibition of human NCI60 cells at 10 uM after 48 hrs by sulforhodamine B assay relative to control; conditions: NCI60, 48 h, read-out: GI
# In short: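 Single-dose NCI screen at 10 µM across the 60-line panel, 48 h exposure at 37 °C after a 24 h preincubation. Adherent cells were fixed with cold TCA and stained with 0.4% SRB, and absorbance was read at 515 nm. Inhibition % was taken as 100 minus growth %, and the mean across all lines was reported.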
# [2] = Cytotoxicity against human Hs 578T cells assessed as cell growth at 10 uM; conditions: read-out: Activity; in short: as §2
# SK-OV-3 = test: Cytotoxicity against human SKOV3 cells assessed as cell growth at 10 uM; conditions: read-out: Activity; in short: as §1
# HCT-116 = test: Cytotoxicity against human HCT116 cells assessed as cell growth at 10 uM; conditions: read-out: Activity; in short: as §2
# HOP-92 = test: Cytotoxicity against human HOP92 cells assessed as cell growth at 10 uM; conditions: read-out: Activity; in short: as §2
# CCRF-CEM = test: Cytotoxicity against human CCRF-CEM cells assessed as cell growth at 10 uM; conditions: read-out: Activity; in short: as §2
# HCT-15 = test: Cytotoxicity against human HCT15 cells assessed as cell growth at 10 uM; conditions: read-out: Activity; in short: as §2
# 786-0 = test: Cytotoxicity against human 786-0 cells assessed as cell growth at 10 uM; conditions: read-out: Activity; in short: as §2
# [3] = Cytotoxicity against human […] cells assessed as cell growth at 10 uM; conditions: read-out: Activity; in short: as §1
# SF-268 = test: Cytotoxicity against human SF268 cells assessed as cell growth at 10 uM; conditions: read-out: Activity; in short: as §1
# EKVX = test: Cytotoxicity against human EKVX cells assessed as cell growth at 10 uM; conditions: read-out: Activity; in short: as §2
# A549 = test: Cytotoxicity against human A549 cells assessed as cell growth at 10 uM; conditions: read-out: Activity; in short: as §2
# MDA-MB-435 = test: Cytotoxicity against human MDA-MB-435 cells assessed as cell growth at 10 uM; conditions: read-out: Activity; in short: as §1
# CAKI-1 = test: Cytotoxicity against human Caki1 cells assessed as cell growth at 10 uM; conditions: read-out: Activity; in short: as §2
# ACHN = test: Cytotoxicity against human ACHN cells assessed as cell growth at 10 uM; conditions: read-out: Activity; in short: as §2
# U-251 = test: Cytotoxicity against human U251 cells assessed as cell growth at 10 uM; conditions: read-out: Activity; in short: as §1
# SF-539 = test: Cytotoxicity against human SF539 cells assessed as cell growth at 10 uM; conditions: read-out: Activity; in short: as §1
# UO-31 = test: Cytotoxicity against human UO31 cells assessed as cell growth at 10 uM; conditions: read-out: Activity; in short: as §1
# SF-295 = test: Cytotoxicity against human SF295 cells assessed as cell growth at 10 uM; conditions: read-out: Activity; in short: as §1
# SN12C = test: Cytotoxicity against human SN12C cells assessed as cell growth at 10 uM; conditions: read-out: Activity; in short: as §1
# A498 = test: Cytotoxicity against human A498 cells assessed as cell growth at 10 uM; conditions: read-out: Activity; in short: as §2
# BT-549 = test: Cytotoxicity against human BT549 cells assessed as cell growth at 10 uM; conditions: read-out: Activity; in short: as §2
# NCI-H460 = test: Cytotoxicity against human NCI-H460 cells assessed as cell growth at 10 uM; conditions: read-out: Activity; in short: as §1
# MOLT-4 = test: Cytotoxicity against human MOLT4 cells assessed as cell growth at 10 uM; conditions: read-out: Activity; in short: as §1
# SW-620 = test: Cytotoxicity against human SW620 cells assessed as cell growth at 10 uM; conditions: read-out: Activity; in short: as §1
# IGROV-1 = test: Cytotoxicity against human IGROV1 cells assessed as cell growth at 10 uM; conditions: read-out: Activity; in short: as §2
# T47D = test: Cytotoxicity against human T47D cells assessed as cell growth at 10 uM; conditions: read-out: Activity; in short: as §1
# LOX IMVI = test: Cytotoxicity against human LOXIMVI cells assessed as cell growth at 10 uM; conditions: read-out: Activity; in short: as §1
# OVCAR-4 = test: Cytotoxicity against human OVCAR4 cells assessed as cell growth at 10 uM; conditions: read-out: Activity; in short: as §1
# MDA-MB-231 = test: Cytotoxicity against human MDA-MB-231 cells assessed as cell growth at 10 uM; conditions: read-out: Activity; in short: as §1
# HCC 2998 = test: Cytotoxicity against human HCC2998 cells assessed as cell growth at 10 uM; conditions: read-out: Activity; in short: as §2
# OVCAR-5 = test: Cytotoxicity against human OVCAR5 cells assessed as cell growth at 10 uM; conditions: read-out: Activity; in short: as §1
# K562 = test: Cytotoxicity against human K562 cells assessed as cell growth at 10 uM; conditions: read-out: Activity; in short: as §2
# SK-MEL-5 = test: Cytotoxicity against human SK-MEL-5 cells assessed as cell growth at 10 uM; conditions: read-out: Activity; in short: as §1
# KM12 = test: Cytotoxicity against human KM12 cells assessed as cell growth at 10 uM; conditions: read-out: Activity; in short: as §1
# COLO 205 = test: Cytotoxicity against human COLO205 cells assessed as cell growth at 10 uM; conditions: read-out: Activity; in short: as §2
# NCI-H23 = test: Cytotoxicity against human NCI-H23 cells assessed as cell growth at 10 uM; conditions: read-out: Activity; in short: as §1
# PC-3 = test: Cytotoxicity against human PC3 cells assessed as cell growth at 10 uM; conditions: read-out: Activity; in short: as §1
# SK-MEL-2 = test: Cytotoxicity against human SK-MEL-2 cells assessed as cell growth at 10 uM; conditions: read-out: Activity; in short: as §1
# NCI-H322M = test: Cytotoxicity against human NCI-H322M cells assessed as cell growth at 10 uM; conditions: read-out: Activity; in short: as §1
# HOP-62 = test: Cytotoxicity against human HOP62 cells assessed as cell growth at 10 uM; conditions: read-out: Activity; in short: as §2
# SNB-19 = test: Cytotoxicity against human SNB19 cells assessed as cell growth at 10 uM; conditions: read-out: Activity; in short: as §1
# UACC-257 = test: Cytotoxicity against human UACC257 cells assessed as cell growth at 10 uM; conditions: read-out: Activity; in short: as §1
# MCF7 = test: Cytotoxicity against human MCF7 cells assessed as cell growth at 10 uM; conditions: read-out: Activity; in short: as §1
# OVCAR-3 = test: Cytotoxicity against human OVCAR-3 cells assessed as cell growth at 10 uM; conditions: read-out: Activity; in short: as §1
# SK-MEL-28 = test: Cytotoxicity against human SK-MEL-28 cells assessed as cell growth at 10 uM; conditions: read-out: Activity; in short: as §1
# Malme-3M = test: Cytotoxicity against human MALME-3M cells assessed as cell growth at 10 uM; conditions: read-out: Activity; in short: as §1
# MDA-MB-468 = test: Cytotoxicity against human MDA-MB-468 cells assessed as cell growth at 10 uM; conditions: read-out: Activity; in short: as §1
smiles,measurement,setting,value
COc1cc(C)cc(-c2nn(CC#N)cc2-c2ccnc(-c3ccc(Oc4ccccc4)cc3)c2)c1,growth at 10 µM,TK-10,88.6%
same,growth at 10 µM,UACC-62,65.8%
same,growth at 10 µM,NCI/ADR-RES,80.3%
same,growth at 10 µM,M14,102%
same,growth at 10 µM,SR,95.8%
same,growth at 10 µM,SNB-75,74.4%
same,growth at 10 µM,OVCAR-8,84.4%
same,growth at 10 µM,DU-145,105%
same,growth at 10 µM,NCI-H226,66.5%
same,growth at 10 µM,HT-29,73.9%
same,growth at 10 µM,HL-60(TB),91.2%
same,growth at 10 µM,NCI-H522,72.5%
same,growth at 10 µM,RXF 393,64.2%
same,inhibition of growth at 10 µM,[1],13.5%
same,growth at 10 µM,[2],94.3%
same,growth at 10 µM,SK-OV-3,95.4%
same,growth at 10 µM,HCT-116,81.8%
same,growth at 10 µM,HOP-92,85.5%
same,growth at 10 µM,CCRF-CEM,91.3%
same,growth at 10 µM,HCT-15,71%
same,growth at 10 µM,786-0,95%
same,growth at 10 µM,[3],83%
same,growth at 10 µM,SF-268,96.9%
same,growth at 10 µM,EKVX,98.2%
same,growth at 10 µM,A549,85.8%
same,growth at 10 µM,MDA-MB-435,98.1%
same,growth at 10 µM,CAKI-1,78.7%
same,growth at 10 µM,ACHN,85.4%
same,growth at 10 µM,U-251,88.4%
same,growth at 10 µM,SF-539,95.3%
same,growth at 10 µM,UO-31,84.8%
same,growth at 10 µM,SF-295,95.1%
same,growth at 10 µM,SN12C,84.8%
same,growth at 10 µM,A498,85.3%
same,growth at 10 µM,BT-549,96.3%
same,growth at 10 µM,NCI-H460,106%
same,growth at 10 µM,MOLT-4,73.7%
same,growth at 10 µM,SW-620,98.6%
same,growth at 10 µM,IGROV-1,94.9%
same,growth at 10 µM,T47D,20.1%
same,growth at 10 µM,LOX IMVI,98%
same,growth at 10 µM,OVCAR-4,82.9%
same,growth at 10 µM,MDA-MB-231,88.6%
same,growth at 10 µM,HCC 2998,93.9%
same,growth at 10 µM,OVCAR-5,90.2%
same,growth at 10 µM,K562,88%
same,growth at 10 µM,SK-MEL-5,53.8%
same,growth at 10 µM,KM12,100%
same,growth at 10 µM,COLO 205,98.6%
same,growth at 10 µM,NCI-H23,88.3%
same,growth at 10 µM,PC-3,91.9%
same,growth at 10 µM,SK-MEL-2,85.2%
same,growth at 10 µM,NCI-H322M,96.3%
same,growth at 10 µM,HOP-62,96.1%
same,growth at 10 µM,SNB-19,88.5%
same,growth at 10 µM,UACC-257,91.6%
same,growth at 10 µM,MCF7,72.1%
same,growth at 10 µM,OVCAR-3,109%
same,growth at 10 µM,SK-MEL-28,104%
same,growth at 10 µM,Malme-3M,112%
same,growth at 10 µM,MDA-MB-468,23.6%

# From ChEMBL document CHEMBL1165950, “Design and synthesis of new potent anticancer pyrazoles with high FLT3 kinase inhibitory selectivity” (Bioorg Med Chem, 2010)
